# Laboratory results: ChEMBL document CHEMBL1146375, “Synthetic studies on novel benzimidazolopeptides with antimicrobial, cytotoxic and anthelmintic potential” (2007)
# Residues, ends and D or L forms follow the SMILES beside them. *: point of attachment. X1 = Cc1cc2nc(-c3ccc(O)c(C(=O)*)c3)[nH]c2cc1C
# How the values were obtained:
# [1] = Growth inhibition of DLA cells after 3 hrs; assay type: functional; conditions: Mus musculus
# How it was run: (§1)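 DLA and EAC cells passaged intraperitoneally in albino mice, harvested after 15–20 days and adjusted to 1 × 10⁶ cells/mL. Dilutions in Dulbecco's medium (500–31.25, some down to 3.91 µg/mL; 5-FU reference) mixed 1:1 with cells and held 3 h at 37 °C. Trypan blue exclusion gave % growth inhibition; CTC50 by graphical extrapolation.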
# [2] = Growth inhibition of DLA cells at 31.25 ug/mL after 3 hrs; assay type: functional; conditions: Mus musculus; how it was run: as §1
# [3] = Growth inhibition of DLA cells at 3.91 ug/mL after 3 hrs; assay type: functional; conditions: Mus musculus; how it was run: as §1
# Microsporum audouinii [4] = experiment: Antifungal activity against Microsporum audouinii MUCC 545 after 48 hrs by tube dilution method; assay type: functional
# How it was run: (§2)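 Tube dilution MIC as for bacteria (seven concentrations, 200–3.1 […]), with DMSO in place of DMF. Tubes inoculated with fungal culture and incubated 48 h at 37 °C. MIC read from presence or absence of growth.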
# Microsporum audouinii [5] = experiment: Antifungal activity against Microsporum audouinii MUCC 545 after 48 hrs by disc diffusion method; assay type: functional
# How it was run: (§3)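 Agar well diffusion on plates inoculated with spore suspension in normal saline from cultures on Sabouraud's broth. Wells punched and loaded with test samples or griseofulvin at 10 mg mL^-1, with DMSO as negative control. Incubated 48 h at 37 °C.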
# Staphylococcus aureus [6] = experiment: Antibacterial activity against Staphylococcus aureus NCIM 2079 after 18 hrs by disc diffusion method; assay type: functional
# How it was run: (§4)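 Modified Kirby-Bauer disc diffusion. Plates inoculated with spore suspension (about 6 × 10⁴ spores mL^-1). Sterile 6 mm paper discs carried test samples at 10 mg mL^-1; ciprofloxacin disc as reference, DMF disc as negative control. Plates held 18 h at 37 °C. Inhibition zone diameters (mm) averaged over triplicate sets.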
# Pontoscolex corethrurus [7] = experiment: Anthelmintic activity against Pontoscolex corethrurus ICARBC 408 assessed as mean death time; assay type: functional
# How it was run: (§5)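 Earthworms exposed to test suspensions at 2 mg mL−1, prepared by triturating compound with Tween 80 (0.5%) and distilled water, stirring 30 min, then diluting to 0.2% w/v. Mebendazole suspension was made the same way. Death was confirmed by moving worms into 50 °C warm water and looking for movement. Mean death time (min) taken from triplicate sets.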
# Eudrilus [8] = experiment: Anthelmintic activity against Eudrilus sp. assessed as mean death time; assay type: functional; how it was run: as §5
# Pseudomonas aeruginosa [9] = experiment: Antibacterial activity against Pseudomonas aeruginosa NCIM 2034 after 18 hrs by tube dilution method; assay type: functional; conditions: NCIM 2034, 18 h
# How it was run: (§6)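 Tube dilution MIC. Stock diluted in sterile broth to seven concentrations from 200 to 3.1 […]. Each tube inoculated with one loopful of test bacterium and incubated 18 h at 37 °C. MIC read from presence or absence of growth.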
# Bacillus subtilis [10] = experiment: Antibacterial activity against Bacillus subtilis NCIM 2063 after 18 hrs by tube dilution method; assay type: functional; conditions: NCIM 2063, 18 h; how it was run: as §6
# [11] = Growth inhibition of DLA cells at 62.5 ug/mL after 3 hrs; assay type: functional; conditions: Mus musculus; how it was run: as §1
# Pseudomonas aeruginosa [12] = experiment: Antibacterial activity against Pseudomonas aeruginosa NCIM 2034 after 18 hrs by disc diffusion method; assay type: functional; how it was run: as §4
# Pontoscolex corethrurus [13] = experiment: Anthelmintic activity against Pontoscolex corethrurus ICARBC 408 assessed as mean paralyzing time; assay type: functional
# How it was run: (§7)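 Earthworms exposed to test suspensions at 2 mg mL^-1 (0.2% w/v), made by triturating compound with Tween 80 (0.5%) and distilled water, then mechanically stirred 30 min. Mebendazole suspension prepared alike as reference. Paralysis and death times recorded; death confirmed by no movement in 50 °C water. Means from triplicate sets.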
# Trichophyton benhamiae [14] = experiment: Antifungal activity against Trichophyton mentagrophytes MUCC 665 after 48 hrs by tube dilution method; assay type: functional, Arthroderma benhamiae; how it was run: as §2
# Bacillus subtilis [15] = experiment: Antibacterial activity against Bacillus subtilis NCIM 2063 after 18 hrs by disc diffusion method; assay type: functional; how it was run: as §4
# Aspergillus niger = experiment: Antifungal activity against Aspergillus niger MUCC 177 after 48 hrs by disc diffusion method; assay type: functional; how it was run: as §3
# [16] = Growth inhibition of EAC cells at 62.5 ug/mL after 3 hrs; assay type: functional; conditions: Mus musculus, Ehrlich; how it was run: as §1
# Candida albicans [17] = experiment: Antifungal activity against Candida albicans MUCC 29 after 48 hrs by disc diffusion method; assay type: functional; how it was run: as §3
# [18] = Growth inhibition of DLA cells at 15.63 ug/mL after 3 hrs; assay type: functional; conditions: Mus musculus; how it was run: as §1
# [19] = Growth inhibition of DLA cells at 7.81 ug/mL after 3 hrs; assay type: functional; conditions: Mus musculus; how it was run: as §1
# [20] = Growth inhibition of EAC cells at 15.63 ug/mL after 3 hrs; assay type: functional; conditions: Mus musculus, Ehrlich; how it was run: as §1
# Escherichia coli [21] = experiment: Antibacterial activity against Escherichia coli NCIM 2065 after 18 hrs by tube dilution method; assay type: functional; conditions: NCIM 2065, 18 h
# [22] = Anthelmintic activity against Megascoplex konkanensis ICARBC 211 assessed as mean death time; assay type: functional; how it was run: as §7
# [23] = Growth inhibition of EAC cells at 31.25 ug/mL after 3 hrs; assay type: functional; conditions: Mus musculus, Ehrlich; how it was run: as §1
# [24] = Growth inhibition of EAC cells at 3.91 ug/mL after 3 hrs; assay type: functional; conditions: Mus musculus, Ehrlich; how it was run: as §1
# Trichophyton benhamiae [25] = experiment: Antifungal activity against Trichophyton mentagrophytes MUCC 665 after 48 hrs by disc diffusion method; assay type: functional, Arthroderma benhamiae; how it was run: as §3
# [26] = Anthelmintic activity against Megascoplex konkanensis ICARBC 211 assessed as mean paralyzing time; assay type: functional; how it was run: as §7
# Escherichia coli [27] = experiment: Antibacterial activity against Escherichia coli NCIM 2065 after 18 hrs by disc diffusion method; assay type: functional; how it was run: as §4
# [28] = Growth inhibition of EAC cells after 3 hrs; assay type: functional; conditions: Mus musculus, Ehrlich; how it was run: as §1
# Eudrilus [29] = experiment: Anthelmintic activity against Eudrilus sp. assessed as mean paralyzing time; assay type: functional; how it was run: as §7
# [30] = Growth inhibition of EAC cells at 7.81 ug/mL after 3 hrs; assay type: functional; conditions: Mus musculus, Ehrlich; how it was run: as §1
# Staphylococcus aureus [31] = experiment: Antibacterial activity against Staphylococcus aureus NCIM 2079 after 18 hrs by tube dilution method; assay type: functional; conditions: NCIM 2079, 18 h; how it was run: as §6
# Candida albicans [32] = experiment: Antifungal activity against Candida albicans MUCC 29 after 48 hrs by tube dilution method; assay type: functional; how it was run: as §2
# [33] = Growth inhibition of DLA cells at 500 ug/mL after 3 hrs; assay type: functional; conditions: Mus musculus; how it was run: as §1
# [34] = Growth inhibition of EAC cells at 250 ug/mL after 3 hrs; assay type: functional; conditions: Mus musculus, Ehrlich; how it was run: as §1
# [35] = Growth inhibition of DLA cells at 125 ug/mL after 3 hrs; assay type: functional; conditions: Mus musculus; how it was run: as §1
# [36] = Growth inhibition of EAC cells at 125 ug/mL after 3 hrs; assay type: functional; conditions: Mus musculus, Ehrlich; how it was run: as §1
# [37] = Growth inhibition of DLA cells at 250 ug/mL after 3 hrs; assay type: functional; conditions: Mus musculus; how it was run: as §1
# [38] = Growth inhibition of EAC cells at 500 ug/mL after 3 hrs; assay type: functional; conditions: Mus musculus, Ehrlich; how it was run: as §1
SMILES,CC50 [1] [µM],inhibition at 31.25 µg/mL [2] [%],MIC (Microsporum audouinii [4]) [µg/mL],inhibition zone (IZ) (Microsporum audouinii [5]) [mm],inhibition zone (IZ) (Staphylococcus aureus [6]) [mm],Time (Pontoscolex corethrurus [7]) [min],Time (Eudrilus [8]) [min],MIC (Pseudomonas aeruginosa [9]) [µg/mL],MIC (Bacillus subtilis [10]) [µg/mL],inhibition at 62.5 µg/mL [11] [%],inhibition zone (IZ) (Pseudomonas aeruginosa [12]) [mm],Time (Pontoscolex corethrurus [13]) [min],MIC (Trichophyton benhamiae [14]) [µg/mL],inhibition zone (IZ) (Bacillus subtilis [15]) [mm],inhibition zone (IZ) (Aspergillus niger) [mm],inhibition at 62.5 µg/mL [16] [%],inhibition zone (IZ) (Candida albicans [17]) [mm],MIC (Escherichia coli [21]) [µg/mL],TIME [22] [h],inhibition at 31.25 µg/mL [23] [%],other results
Cc1cc2nc(-c3ccc(O)c(C(=O)NCC(=O)N[C@@H](Cc4c[nH]c5ccccc45)C(=O)NCC(=O)N[C@@H](Cc4cnc[nH]4)C(=O)O)c3)[nH]c2cc1C (X1-GWGH-OH),6.15,100,6,11,10,24.52,19.83,6,6,100,24,12.22,6,14,16,100,20,12.5,0.289,92.8,inhibition at 3.91 µg/mL [3]: 44.7%; inhibition at 15.63 µg/mL [18]: 81.6%; inhibition at 7.81 µg/mL [19]: 60.5%; inhibition at 15.63 µg/mL [20]: 75%; inhibition at 3.91 µg/mL [24]: 10.7%; inhibition zone (IZ) (Trichophyton benhamiae [25]): 16 mm; TIME [26]: 0.155 h; inhibition zone (IZ) (Escherichia coli [27]): 18 mm; CC50 [28]: 12 µM; Time (Eudrilus [29]): 10.89 min; inhibition at 7.81 µg/mL [30]: 46.4%; MIC (Staphylococcus aureus [31]): 12.5 µg/mL; MIC (Candida albicans [32]): 6 µg/mL
COC(=O)[C@H](Cc1cnc[nH]1)NC(=O)[C@H](Cc1cnc[nH]1)NC(=O)c1cc(-c2nc3cc(C)c(C)cc3[nH]2)ccc1O,> 877,7.89,6,11,11,23.75,21.78,6,6,15.8,21,12.22,6,13,17,7.14,20,12.5,0.305,3.57,inhibition at 500 µg/mL [33]: 36.8%; inhibition at 250 µg/mL [34]: 14.3%; inhibition at 125 µg/mL [35]: 21%; inhibition at 125 µg/mL [36]: 7.14%; inhibition at 250 µg/mL [37]: 31.6%; inhibition at 500 µg/mL [38]: 21.4%; inhibition zone (IZ) (Trichophyton benhamiae [25]): 15 mm; TIME [26]: 0.175 h; inhibition zone (IZ) (Escherichia coli [27]): 17 mm; CC50 [28]: > 877 µM; Time (Eudrilus [29]): 10.38 min; MIC (Staphylococcus aureus [31]): 12.5 µg/mL; MIC (Candida albicans [32]): 6 µg/mL
